The text below walks through data of ChEMBL document CHEMBL5055631, “Antitumor properties of novel sesquiterpene lactone analogs as NFκB inhibitors that bind to the IKKβ ubiquitin-like domain (ULD)” (Eur J Med Chem, 2021).

One test concerns EKVX. The test is described as follows: Anticancer activity against human EKVX cells assessed as cell growth inhibition incubated for 48 hrs by SRB method. The format is functional. The procedure, abridged: (§1)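 NCI-60 panel (DTP). Cells in RPMI 1640 with 5% FBS, 2 mM L-glutamine, seeded at 5,000–40,000 per well by doubling time and preincubated 24 h at 37 °C, 5% CO2. Time-zero plates TCA-fixed. DMSO stocks diluted in medium with gentamicin, tested at 100 μM, 10 μM, 1 μM, 0.1 μM and 10 nM for 48 h. Cells fixed with cold TCA, stained with SRB, absorbance read at 515 nm.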

For the next test, the system named is HOP-62. The test is described as follows: Anticancer activity against human HOP-62 cells assessed as cell growth inhibition incubated for 48 hrs by SRB method. The format is functional. The method in brief:
as §1

The subject of another test is NCI-H23. The test is described as follows: Anticancer activity against human NCI-H23 cells assessed as cell growth inhibition incubated for 48 hrs by SRB method. The format is functional. The method in brief:
as §1

The subject of a further test is NCI-H322M. The test is described as follows: Anticancer activity against human NCI-H322M cells assessed as cell growth inhibition incubated for 48 hrs by SRB method. The format is functional. The method in brief:
as §1

Another test deals with NCI-H460. The test is described as follows: Anticancer activity against human NCI-H460 cells assessed as cell growth inhibition incubated for 48 hrs by SRB method. The format is functional. The method in brief:
as §1

A further test concerns M14. The test is described as follows: Anticancer activity against human M14 cells assessed as cell growth inhibition incubated for 48 hrs by SRB method. The format is functional. The method in brief: as §1
The subject of a further test is MDA-MB-435. The test is described as follows: Anticancer activity against human MDA-MB-435 cells assessed as cell growth inhibition incubated for 48 hrs by SRB method. The format is functional. The method in brief: as §1
A further test concerns UACC-62. The test is described as follows: Anticancer activity against human UACC-62 cells assessed as cell growth inhibition incubated for 48 hrs by SRB method. The format is functional. The procedure, abridged: (§2)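 NCI-60 panel, SRB assay. Cells grown in RPMI 1640 with 5% FBS and 2 mM L-glutamine, seeded at 5,000–40,000 cells/well depending on doubling time, and preincubated 24 h at 37 °C with 5% CO2. Time-zero plates were TCA-fixed. Compounds came from DMSO stocks and were tested at 100 μM, 10 μM, 1 μM, 0.1 μM and 10 nM for 48 h. Cells were fixed with cold TCA and stained with 0.4% SRB, and the dye was solubilized in 10 mM Tris base with A515 read.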

Another test relates to OVCAR-3. The test is described as follows: Anticancer activity against human OVCAR-3 cells assessed as cell growth inhibition incubated for 48 hrs by SRB method. The format is functional. The method in brief:
as §1

A further test relates to OVCAR-8. The test is described as follows: Anticancer activity against human OVCAR-8 cells assessed as cell growth inhibition incubated for 48 hrs by SRB method. The format is functional. The method in brief: as §1
The next test has as its system NCI/ADR-RES. The test is described as follows: Anticancer activity against human NCI/ADR-RES cells assessed as cell growth inhibition incubated for 48 hrs by SRB method. The format is functional. The procedure, abridged:
as §1

The subject of another test is CAKI-1. The test is described as follows: Anticancer activity against human CAKI-1 cells assessed as cell growth inhibition incubated for 48 hrs by SRB method. The format is functional. The method in brief:
as §1

A further test has as its system TK-10. The test is described as follows: Anticancer activity against human TK-10 cells assessed as cell growth inhibition incubated for 48 hrs by SRB method. The format is functional. The procedure, abridged: as §2
The test system of a further test is MCF7. The test is described as follows: Anticancer activity against human MCF7 cells assessed as cell growth inhibition incubated for 48 hrs by SRB method. The format is functional. The method in brief: as §1
The test system of a further test is MDA-MB-231. The test is described as follows: Anticancer activity against human MDA-MB-231 cells assessed as cell growth inhibition incubated for 48 hrs by SRB method. The format is functional. The procedure, abridged:
as §1

For test [1], the system named is OV-MD-231. The test is described as follows: Antiproliferative activity against human OV-MD-231 cells assessed as inhibition of cell proliferation at 0.5 to 5 uM measured over 4 to 5 days by bromodeoxyuridine incorporation assay. The format is functional, cell-based. Particulars: dose 0.5-5 µM, time 4-5 day. The procedure, abridged:
(§3)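 Seeded at 500–1000 cells/well, with treatment started one day after plating. Cells were exposed to a range of concentrations for 4–5 days, six wells per condition, and proliferation was read by BrdU incorporation ELISA. Data average two experiments of six technical replicates, and 2–4 biological replicates were run.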

A further test relates to TMD-231. The test is described as follows: Antiproliferative activity against human TMD-231 cells assessed as inhibition of cell proliferation at 0.5 to 5 uM measured over 4 to 5 days by bromodeoxyuridine incorporation assay. The format is functional, cell-based. Particulars: dose 0.5-5 µM, time 4-5 day. The procedure, abridged:
as §3

The target of test [2] is Inhibitor of nuclear factor kappa-B kinase subunit beta (Homo sapiens) (UniProt O14920). The test is described as follows: Inhibition of IKKbeta-mediated NFkappaB activation in human M9-ENL1 cells assessed as inhibition of phosphorylation of p65 at SER-536 residue at 2.5 to 10 uM by immunoblotting analysis. The format is cell-based. Particulars: dose 2.5-10 µM. The method in brief: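 Primary M9-ENL AML cells were exposed for 6 h to 2.5, 5.0 and 10 μM, with PTL as reference. Lysates were run on 8–10% SDS-PAGE and transferred to PVDF. Blots were blocked in 5% milk/TBST and probed for phospho-p65 (Ser536). Analyses were done in triplicate.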

In a further test the test system is SUM149PT. The test is described as follows: Antiproliferative activity against human SUM149PT cells assessed as inhibition of cell proliferation measured over 4 to 5 days by bromodeoxyuridine incorporation assay. The format is functional, cell-based. The procedure, abridged:
as §3

Test [3] concerns the target Transcription factor p65 (Homo sapiens) (UniProt Q04206). The test is described as follows: Inhibition of TNFalpha-induced phosphorylation of p65 in human SUM149PT cells at 2 uM by ELISA assay. The format is cell-based.
For test [4] the target is unchanged. The test is described as follows: Inhibition of TNFalpha-induced p65 phosphorylation in human OV-MD-231 cells at 2 uM by ELISA assay. The format is cell-based.
The target in test [5] is Inhibitor of nuclear factor kappa-B kinase subunit alpha (Homo sapiens) (UniProt O15111). The test is described as follows: Inhibition of TNFalpha-induced IkKalpha in human SUM149PT cells at 0.5 to 2 uM by ELISA assay. The format is cell-based. Particulars: dose 0.5-2 µM.
For test [6], the system named is OV-MD-231. The test is described as follows: Inhibition of NFkB binding with DNA in human […] cells assessed as reduction in NFkB-DNA binding at 2 uM measured over 3 hrs by electrophoretic mobility shift assay. The format is cell-based. The procedure, abridged:
(§4)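 Cells were exposed to 0.5 and 2.0 μM for 3 h. EMSA was run on whole-cell lysates with 32P-labelled probes carrying NF-κB binding sites, and an SP-1 probe served as the specificity control.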

Test [7] has as its target Nuclear factor NF-kappa-B p100 subunit (Homo sapiens) (UniProt Q00653). The test is described as follows: Inhibition of NFkB binding with DNA in human SUM149PT cells assessed as reduction in NFkB-DNA binding at 2 uM measured over 3 hrs by electrophoretic mobility shift assay. The format is cell-based. The procedure, abridged:
as §4

Activity calls are given as the source filed them. No cut-off for these calls is given here. Some results are limits rather than exact numbers.

Chain of Transcription factor p65 (Homo sapiens) (Q04206 whole entry): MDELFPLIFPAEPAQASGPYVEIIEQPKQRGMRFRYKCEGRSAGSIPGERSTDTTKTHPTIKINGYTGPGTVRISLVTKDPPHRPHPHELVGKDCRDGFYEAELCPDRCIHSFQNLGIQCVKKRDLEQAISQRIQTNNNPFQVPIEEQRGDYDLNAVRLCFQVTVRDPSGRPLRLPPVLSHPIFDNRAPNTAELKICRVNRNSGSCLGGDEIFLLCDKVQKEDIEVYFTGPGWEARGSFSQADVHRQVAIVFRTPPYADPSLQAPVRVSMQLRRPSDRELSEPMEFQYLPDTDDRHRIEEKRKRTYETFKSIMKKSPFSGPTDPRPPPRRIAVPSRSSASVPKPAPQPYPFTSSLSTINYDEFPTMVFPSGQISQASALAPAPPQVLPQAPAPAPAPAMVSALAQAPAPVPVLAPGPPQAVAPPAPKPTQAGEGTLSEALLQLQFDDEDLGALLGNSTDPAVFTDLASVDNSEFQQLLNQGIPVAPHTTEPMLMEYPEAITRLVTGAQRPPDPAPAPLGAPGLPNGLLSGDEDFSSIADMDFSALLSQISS
Chain of Inhibitor of nuclear factor kappa-B kinase subunit alpha (Homo sapiens) (O15111 whole entry): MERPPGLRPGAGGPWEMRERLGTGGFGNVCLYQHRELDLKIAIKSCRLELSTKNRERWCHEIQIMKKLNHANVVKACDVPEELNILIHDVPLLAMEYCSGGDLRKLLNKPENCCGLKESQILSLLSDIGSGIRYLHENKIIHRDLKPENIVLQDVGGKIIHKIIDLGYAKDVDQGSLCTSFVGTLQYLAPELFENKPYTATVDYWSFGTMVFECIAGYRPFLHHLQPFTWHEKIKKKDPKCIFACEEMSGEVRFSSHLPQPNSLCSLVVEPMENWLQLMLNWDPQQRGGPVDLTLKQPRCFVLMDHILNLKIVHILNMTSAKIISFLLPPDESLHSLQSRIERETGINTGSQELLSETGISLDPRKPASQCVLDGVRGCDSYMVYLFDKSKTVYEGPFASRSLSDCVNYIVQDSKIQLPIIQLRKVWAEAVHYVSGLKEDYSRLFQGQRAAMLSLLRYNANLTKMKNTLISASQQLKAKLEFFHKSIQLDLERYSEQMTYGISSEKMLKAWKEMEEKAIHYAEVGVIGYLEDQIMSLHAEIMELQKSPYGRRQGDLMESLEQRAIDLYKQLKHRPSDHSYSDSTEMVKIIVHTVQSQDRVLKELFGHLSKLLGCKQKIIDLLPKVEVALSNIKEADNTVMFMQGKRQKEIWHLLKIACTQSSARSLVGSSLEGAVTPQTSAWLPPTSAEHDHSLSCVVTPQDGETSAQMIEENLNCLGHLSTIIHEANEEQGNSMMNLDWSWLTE
Chain of Nuclear factor NF-kappa-B p100 subunit (Homo sapiens) (Q00653 whole entry): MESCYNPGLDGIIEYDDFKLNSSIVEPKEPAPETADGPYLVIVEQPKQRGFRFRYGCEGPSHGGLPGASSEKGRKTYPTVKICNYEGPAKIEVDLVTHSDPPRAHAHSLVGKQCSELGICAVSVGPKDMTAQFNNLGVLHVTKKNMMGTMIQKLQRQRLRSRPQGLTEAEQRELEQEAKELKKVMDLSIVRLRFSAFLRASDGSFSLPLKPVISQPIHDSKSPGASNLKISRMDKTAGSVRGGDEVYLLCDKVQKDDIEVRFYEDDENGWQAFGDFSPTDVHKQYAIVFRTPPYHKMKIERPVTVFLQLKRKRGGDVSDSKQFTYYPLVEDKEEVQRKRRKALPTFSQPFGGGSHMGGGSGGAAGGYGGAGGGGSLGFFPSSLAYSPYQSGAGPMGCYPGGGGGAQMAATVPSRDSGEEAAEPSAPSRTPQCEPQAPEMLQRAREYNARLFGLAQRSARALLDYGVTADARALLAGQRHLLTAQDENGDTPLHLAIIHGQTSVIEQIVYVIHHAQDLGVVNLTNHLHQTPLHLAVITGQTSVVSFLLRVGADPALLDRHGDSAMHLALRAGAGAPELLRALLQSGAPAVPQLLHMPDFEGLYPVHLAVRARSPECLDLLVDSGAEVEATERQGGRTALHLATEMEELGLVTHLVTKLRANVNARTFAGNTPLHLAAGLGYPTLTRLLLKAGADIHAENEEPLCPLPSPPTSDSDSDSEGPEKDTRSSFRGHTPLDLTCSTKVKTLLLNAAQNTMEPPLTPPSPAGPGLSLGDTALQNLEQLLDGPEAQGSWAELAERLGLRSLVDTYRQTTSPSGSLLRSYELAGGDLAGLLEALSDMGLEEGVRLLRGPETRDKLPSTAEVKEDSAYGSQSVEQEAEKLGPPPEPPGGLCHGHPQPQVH
Chain of Inhibitor of nuclear factor kappa-B kinase subunit beta (Homo sapiens) (O14920 whole entry): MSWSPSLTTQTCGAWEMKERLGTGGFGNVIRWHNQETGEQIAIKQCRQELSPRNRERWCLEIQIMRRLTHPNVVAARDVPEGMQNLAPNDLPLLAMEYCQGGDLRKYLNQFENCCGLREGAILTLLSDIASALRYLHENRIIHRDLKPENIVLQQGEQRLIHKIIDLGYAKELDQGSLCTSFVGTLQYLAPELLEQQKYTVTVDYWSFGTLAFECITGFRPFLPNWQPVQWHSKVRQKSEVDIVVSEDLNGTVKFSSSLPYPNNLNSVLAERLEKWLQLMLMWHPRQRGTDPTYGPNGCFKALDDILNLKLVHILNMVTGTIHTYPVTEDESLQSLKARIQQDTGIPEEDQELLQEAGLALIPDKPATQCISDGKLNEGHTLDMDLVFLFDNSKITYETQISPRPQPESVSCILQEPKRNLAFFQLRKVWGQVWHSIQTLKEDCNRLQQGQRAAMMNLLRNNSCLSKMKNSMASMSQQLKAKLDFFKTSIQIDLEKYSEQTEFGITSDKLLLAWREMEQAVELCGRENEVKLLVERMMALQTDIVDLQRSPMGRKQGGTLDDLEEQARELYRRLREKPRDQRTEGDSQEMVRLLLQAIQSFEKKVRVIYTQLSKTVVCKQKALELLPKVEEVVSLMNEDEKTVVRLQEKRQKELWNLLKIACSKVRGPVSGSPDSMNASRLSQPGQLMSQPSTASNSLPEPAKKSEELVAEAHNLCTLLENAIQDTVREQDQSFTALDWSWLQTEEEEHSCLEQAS

In the case of `C=C1C(=O)O[C@H]2[C@H]1CC/C(COC(=O)NCc1cc(OC)cc(OC)c1)=C\CC[C@@]1(C)O[C@@H]21`, the 50% growth inhibitory concentration (GI50) with EKVX came to 2060 nM; in the test with HOP-62 it was 3060 nM; in the test with NCI-H23, 1840 nM; in the test on NCI-H322M, 4720 nM; in the test with NCI-H460, 3010 nM; with M14, 1640 nM. Further, the GI50 was determined as 1990 nM in the test with MDA-MB-435; 1200 nM with UACC-62; 660 nM in the test with OVCAR-3; 1700 nM with OVCAR-8; 1820 nM with NCI/ADR-RES; 2110 nM with CAKI-1. The values for the GI50 in the test with TK-10, in the test on MCF7 and in the test on MDA-MB-231 were 1590 nM, 2720 nM and 720 nM, respectively.
Regarding `C=C1C(=O)O[C@H]2[C@H]1CC/C(COC(=O)NCc1ccccc1OC)=C\CC[C@@]1(C)O[C@@H]21`, the GI50 is 1980 nM with EKVX; 3690 nM in the test with HOP-62; 1740 nM with NCI-H23; 3730 nM with NCI-H460; 1100 nM in the test with M14; 1700 nM in the test with MDA-MB-435. In addition, the GI50 was found to be 1840 nM in the test on UACC-62; 1780 nM with OVCAR-8; 2290 nM in the test on NCI/ADR-RES; 3230 nM in the test with CAKI-1; 1380 nM in the test on TK-10; 3130 nM in the test with MCF7. The GI50 in the test with MDA-MB-231 is 690 nM.
On to `C=C1C(=O)O[C@H]2[C@H]1CC/C(COC(=O)NCc1ccc(OC)cc1)=C\CC[C@@]1(C)O[C@@H]21`, for which the GI50 was 1290 nM with EKVX; 4810 nM in the test on HOP-62; 550 nM with NCI-H23; 2740 nM with NCI-H460; 190 nM in the test on M14; 420 nM with MDA-MB-435. The GI50 amounted to 2860 nM with UACC-62; 490 nM with OVCAR-8; 1460 nM in the test on NCI/ADR-RES; 720 nM in the test with CAKI-1; 310 nM with TK-10; 1870 nM in the test with MCF7. In addition, the GI50 in the test with MDA-MB-231 is 370 nM. The inhibition entry (in the test with OV-MD-231 [1]; in the test on TMD-231; in test [3]; in test [4]; in test [5]) was “Active” throughout. Also, the inhibition result (in test [2]; with OV-MD-231 [6]; in [7]) was “inactive” in each case. Besides, the IC50 with SUM149PT is less than 1000 nM.
On to `C=C1C(=O)O[C@H]2[C@H]1CC/C(COC(=O)NCCc1ccc(OC)cc1)=C\CC[C@@]1(C)O[C@@H]21`, for which the GI50 in the test with EKVX came to 7450 nM; in the test on HOP-62 it was 12200 nM; with NCI-H23, 4340 nM; in the test on NCI-H322M, 12600 nM; with NCI-H460 it was 12200 nM; with M14 it was 1980 nM. Further, the 50% growth inhibitory concentration (GI50) with MDA-MB-435 was 3530 nM; in the test with UACC-62 it was 1710 nM; with OVCAR-8, 3410 nM; in the test on NCI/ADR-RES, 2650 nM; with CAKI-1 it was 4520 nM; with TK-10 it was 2520 nM. Besides, the GI50 in the test with MCF7 worked out at 8080 nM; in the test on MDA-MB-231 it was 1920 nM.
